# Measured values from article PMC2871304 (Biochemistry, 2010).
# Legend:
# [1] = system: protease XIV; test: Enzymatic degradation of Aβ fibrils by protease XIV; format: in vitro ADME; conditions: protease XIV 100 μg/mL, 24 h, 0.1 M phosphate buffer pH 7.4, 37°C; MALDI-TOF
# Outline: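 Fibrils from 100 μM Aβ(1-42) were aged 2 days at 37°C, then digested with the enzyme. Products (about 1 μg/mL peptide) were mixed with saturated sinapic acid in ACN/0.1% TFA (1:2) and run by MALDI-TOF over 20–5000 Da. Enzyme alone served as control. Cleavage patterns were inferred from substrate specificity (C-terminal to aromatic and basic residues) and fragment masses.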
# [2] = molecular target: neprilysin (NEP) (Homo sapiens, UniProt P08473); test: Enzymatic degradation of Aβ fibrils by neprilysin; format: in vitro ADME; conditions: NEP 50 μg/mL, 48 h, 0.1 M phosphate buffer pH 7.4, 37°C; AFM
# Chain of neprilysin (NEP) (P08473 whole entry, species assumed): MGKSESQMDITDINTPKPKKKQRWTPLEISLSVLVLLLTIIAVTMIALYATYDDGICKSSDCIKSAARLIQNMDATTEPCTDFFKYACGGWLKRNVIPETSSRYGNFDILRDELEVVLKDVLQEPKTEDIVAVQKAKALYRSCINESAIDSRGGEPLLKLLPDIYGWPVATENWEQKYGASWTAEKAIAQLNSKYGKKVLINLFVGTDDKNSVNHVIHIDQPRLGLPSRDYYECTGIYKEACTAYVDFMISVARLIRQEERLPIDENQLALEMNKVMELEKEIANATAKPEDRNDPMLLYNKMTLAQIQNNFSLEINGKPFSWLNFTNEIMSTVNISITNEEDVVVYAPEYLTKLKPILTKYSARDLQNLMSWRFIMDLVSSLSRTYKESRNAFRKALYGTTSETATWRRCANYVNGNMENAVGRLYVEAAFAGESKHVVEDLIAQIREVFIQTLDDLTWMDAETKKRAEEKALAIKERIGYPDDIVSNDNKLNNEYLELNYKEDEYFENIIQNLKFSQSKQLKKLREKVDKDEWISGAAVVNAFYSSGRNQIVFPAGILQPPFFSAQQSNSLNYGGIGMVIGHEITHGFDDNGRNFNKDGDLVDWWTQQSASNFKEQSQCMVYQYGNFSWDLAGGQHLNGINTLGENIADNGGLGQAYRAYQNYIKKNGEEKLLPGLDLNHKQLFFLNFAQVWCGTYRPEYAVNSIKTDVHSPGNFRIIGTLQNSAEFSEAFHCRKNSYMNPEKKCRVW
# Outline: (§1)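 Fibrils were made from Aβ(1-42): 5 mM in DMSO, sonicated 10 min at 37°C, diluted to 100 μM in 10 mM HCl, sonicated 30 min, filtered through 10,000 MWCO, then held 2 days at 37°C. After enzyme treatment, fibrils on gold-coated substrates were imaged by tapping-mode AFM in air with a 3 N/m silicon cantilever. Tip-convolution calibration gave true dimensions.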
# [3] = molecular target: insulin degrading enzyme (IDE) (Homo sapiens, UniProt P14735); test: Enzymatic degradation of Aβ fibrils by insulin degrading enzyme; format: in vitro ADME; conditions: IDE 50 μg/mL, 48 h, 0.1 M phosphate buffer pH 7.4, 37°C; AFM
# Outline: as §1
# [4] = Circular dichroism, secondary structure content; format: physicochemical; conditions: CD at 37°C, filtered (10K MWCO) samples
# Outline: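 Microfibrils were measured by CD at 37°C before and after enzymatic degradation (24 or 48 h). Spectra were taken at 12 nm·sec−1 and 1 nm resolution, with 4 scans averaged. Enzyme-only solutions were subtracted. Data were expressed as molar residue ellipticity using 42 residues and 0.3 mM peptide. Secondary-structure content was estimated by a published method.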
# [5] = MFTIR, secondary structure of microfibrils in air; format: physicochemical; conditions: amide I region deconvoluted
# Outline: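 Aβ(1-42) fibrils, formed by incubating 100 μM peptide in dilute HCl for 2 days at 37°C, were deposited on gold-coated substrates. Infrared microscopy was done in reflection mode at 4 cm−1 resolution with a liquid-nitrogen-cooled MCT detector.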
substance,measurement,setting,value
"Aβ microfibrils: Fibrils of purchased Aβ(1-42) peptide, incubated in DMSO/10 mM HCl at 37°C for 2 days",full-length Aβ(1-42) after degradation by protease XIV,[1],no full-length Aβ(1-42) peptides
same,degradation on exposure to NEP,[2],almost no significant degradation
same,degradation on exposure to IDE,[3],almost no significant degradation
same,"beta-strand structures, filtered samples",[4],18±3%
same,alpha-helix and random coil content,[5],12±2%
same,beta-sheet content,[5],71±8%
same,turns content,[5],17±5%
